Data as given in ChEMBL document CHEMBL1157779, “Merging the structural motifs of functionalized amino acids and alpha-aminoamides: compounds with significant anticonvulsant activities” (J Med Chem, 2010).
Activity calls are given as the source filed them.

Assays:
[1] = test system: Mus musculus; experiment: Anticonvulsant activity in ip dosed albino mouse assessed as inhibition of maximal electroshock-induced seizures after 0.5 hrs; assay type: functional
[2] = test system: Mus musculus; experiment: Anticonvulsant activity in albino mouse assessed as protection against subcutaneous metrazole-induced seizures up to 300 mg/kg, ip after 4 hrs; assay type: functional, organism-based; set-up: dose 300 mg/kg
How it was run: (§1)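 Male albino Carworth Farms No. 1 mice dosed ip under NIH Anticonvulsant Screening Program; subcutaneous Metrazol seizure challenge at 0.5 and 4 h after doses up to 300 mg/kg.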

[3] = Behavioral toxicity in po dosed Sprague-Dawley albino rat after 4 hrs; assay type: organism-based; settings: Sprague-Dawley, in vivo
How it was run: (§2)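 Oral dosing in male albino Sprague-Dawley rats with behavioral toxicity observation at set times after dosing, doses up to 500 mg/kg.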

[4] = test system: Mus musculus; experiment: Anticonvulsant activity in albino mouse assessed as protection against subcutaneous metrazole-induced seizures up to 300 mg/kg, ip after 0.5 hrs; assay type: functional, organism-based; set-up: dose 300 mg/kg; how it was run: as §1
[5] = test system: Rattus norvegicus; experiment: Anticonvulsant activity in po dosed Sprague-Dawley albino rat assessed as inhibition of maximal electroshock-induced seizures after 1 hr; assay type: functional
How it was run: (§3)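 Male albino Sprague-Dawley rats dosed orally; maximal electroshock seizures, protection scored as blockade of hind limb extension, tested at set times after dosing; ED50 in mg/kg from quantitative evaluation for active compounds.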

[6] = test system: Rattus norvegicus; experiment: Anticonvulsant activity in po dosed Sprague-Dawley albino rat assessed as inhibition of maximal electroshock-induced seizures; assay type: functional; how it was run: as §3
[7] = Toxicity in ip dosed albino mouse after 4 hrs by rotarod test; assay type: organism-based; settings: in vivo
How it was run: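 Male albino Carworth Farms No. 1 mice dosed ip; neurological impairment by rotorod test at set times; TD50 (mg/kg) determined for compounds active in MES.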

[8] = test system: Mus musculus; experiment: Anticonvulsant activity in ip dosed albino mouse assessed as inhibition of maximal electroshock-induced seizures after 4 hrs; assay type: functional
How it was run: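 Male albino Carworth Farms No. 1 mice given compound ip; maximal electroshock applied and protection scored as blockade of hind limb extension; identification screening, then ED50 (mg/kg) from quantitative testing for active compounds.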

[9] = test system: Mus musculus; experiment: Anticonvulsant activity in ip dosed albino mouse assessed as inhibition of maximal electroshock-induced seizures after 2 hrs; assay type: functional
[10] = species: Rattus norvegicus; experiment: Protective index, ratio of TD50 for Sprague-Dawley albino rat to anticonvulsant ED50 for Sprague-Dawley albino rat; assay type: functional
How it was run: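 Rat, oral: behavioral-toxicity TD50 divided by MES ED50, both in mg/kg.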

[11] = test system: Rattus norvegicus; experiment: (§4) Behavioral toxicity in po dosed Sprague-Dawley albino rat after 1 hr; assay type: organism-based; settings: in vivo, 1 h; how it was run: as §2
[12] = test system: Mus musculus; experiment: Anticonvulsant activity in ip dosed albino mouse assessed as inhibition of maximal electroshock-induced seizures after […]; assay type: functional
[13] = species: Mus musculus; experiment: Protective index, ratio of TD50 for albino mouse to anticonvulsant ED50 for albino mouse; assay type: functional
[14] = as §4; assay type: organism-based; settings: Sprague-Dawley, in vivo; how it was run: as §2
[15] = (§5) Behavioral toxicity in po dosed Sprague-Dawley albino rat; assay type: organism-based; settings: Sprague-Dawley, in vivo
[16] = test system: Mus musculus; experiment: Antiinflammatory activity in albino mouse assessed as reduction in formalin-induced late inflammation at 16 mg/kg, ip; assay type: functional, organism-based; set-up: dose 16 mg/kg
[17] = Toxicity in ip dosed albino mouse after 0.5 hrs by rotarod test; assay type: organism-based; settings: albino, in vivo
[18] = test system: Mus musculus; experiment: Antiinflammatory activity in albino mouse assessed as reduction in formalin-induced acute inflammation at 15 mg/kg, ip relative to control; assay type: functional; set-up: scale not given: the % may be the effect or the level left; settings: route intraperitoneal
How it was run: (§6)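 Male albino mice, 16 per trial (8 given vehicle ip, 8 given 15 mg/kg ip); 0.5% formalin injected into hind paw; paw-licking time recorded in 2 min intervals for 45 min; acute and late (inflammatory) phases expressed as percent of control.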

[19] = test system: Rattus norvegicus; experiment: Behavioral toxicity in po dosed Sprague-Dawley albino rat after 0.5 hrs; assay type: organism-based; settings: in vivo; how it was run: as §2
[20] = test system: Rattus norvegicus; experiment: Anticonvulsant activity in po dosed Sprague-Dawley albino rat assessed as inhibition of maximal electroshock-induced seizures after 0.5 hrs; assay type: functional
[21] = test system: Mus musculus; experiment: Antiinflammatory activity in albino mouse assessed as reduction in formalin-induced late inflammation at 15 mg/kg, ip relative to control; assay type: functional; set-up: scale not given: the % may be the effect or the level left; settings: route intraperitoneal; how it was run: as §6
[22] = test system: Mus musculus; experiment: Anticonvulsant activity in ip dosed albino mouse assessed as protection against 6 Hz electric shock-induced seizures after […]; assay type: functional
[23] = test system: Rattus norvegicus; experiment: Antiallodynic activity in Sprague-Dawley albino rat sciatic nerve ligation model of neuropathic pain assessed as fold attenuation of mechanical allodynia at 12 mg/kg, ip after 1 hr relative to control; assay type: functional; settings: route intraperitoneal
How it was run: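 Male albino Sprague-Dawley rats; sciatic nerve ligated on right side, sham exposure on left; after 7 d recovery, animals on wire mesh platform, 30–60 min acclimation. Baseline 50% paw withdrawal threshold by calibrated von Frey fibres held 6 s, stepping down after a positive response; threshold re-measured after 12 mg/kg ip at time-to-peak effect in MES test.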

[24] = Behavioral toxicity in po dosed Sprague-Dawley albino rat after 0.25 to 4 hrs; assay type: organism-based; settings: in vivo; how it was run: as §2
[25] = test system: Rattus norvegicus; experiment: Anticonvulsant activity in po dosed Sprague-Dawley albino rat assessed as inhibition of maximal electroshock-induced seizures after 0.25 to 4 hrs; assay type: functional; how it was run: as §3
[26] = test system: Rattus norvegicus; experiment: as §5; assay type: organism-based; settings: in vivo

CC(=O)NC(C(=O)NCc1ccc(OCc2cccc(F)c2)cc1)c1ccccn1 (racemic)
ED50 [1]: 28 mg/kg
Activity [2]: inactive
TD50 at 4 h [3]: > 30 mg/kg
Activity [4]: inactive

CC(=O)NCC(=O)NCc1ccc(OCc2cccc(F)c2)cc1
ED50 [5]: 31 mg/kg
ED50 [6]: 18 mg/kg
Activity [2]: inactive
TD50 at 4 h [7]: > 300 mg/kg
Activity [4]: inactive
ED50 [8]: 100 mg/kg
ED50 [9]: 30 mg/kg
Ratio TD50/ED50 [10]: >16
TD50 [11]: > 500 mg/kg

COC[C@@H](NC(C)=O)C(=O)NCc1ccc(OCc2ccccc2)cc1
ED50 [12]: 5.8 mg/kg
Ratio TD50/ED50 [10]: >45
Ratio TD50/ED50 [13]: 3.8
TD50 at 1 h [14]: > 250 mg/kg

COC[C@@H](NC(C)=O)C(=O)NCc1ccccc1 [LACOSAMIDE]
TD50 [15]: > 500 mg/kg
Activity [2]: inactive
Activity [4]: inactive
Activity [16]: Active

COC[C@@H](NC(C)=O)C(=O)NCc1ccc(NCc2cccc(F)c2)cc1
ED50 [1]: 10 mg/kg
TD50 at 0.5 h [17]: 30 mg/kg

CCCC(CCC)C(=O)[O-].[Na+] [VALPROATE SODIUM]
Activity [2]: inactive
Activity [4]: inactive
ED50 [12]: 270 mg/kg

COC[C@@H](NC(C)=O)C(=O)NCc1ccc(COCc2cccc(F)c2)cc1
ED50 [1]: 30 mg/kg
TD50 at 0.5 h [17]: 30 mg/kg

COC[C@@H](NC(C)=O)C(=O)NCc1ccc(OCc2cccc(F)c2)cc1
Activity [18]: 35%
Activity [2]: inactive
TD50 [19]: > 500 mg/kg
Activity [4]: inactive
ED50 [12]: 13 mg/kg
ED50 [20]: 14 mg/kg
Ratio TD50/ED50 [10]: >36
Activity [21]: 44%
Ratio TD50/ED50 [13]: 2
ED50 [22]: 10 mg/kg
fold change (FC) [23]: 11.2

COC[C@@H](NC(C)=O)C(=O)NCc1ccc(OCc2ccccc2F)cc1
ED50 [12]: 6.7 mg/kg

COC[C@@H](NC(C)=O)C(=O)NCc1ccc(OCCc2cccc(F)c2)cc1
ED50 [1]: 30 mg/kg
ED50 [8]: 30 mg/kg
TD50 at 0.5 h [17]: 30 mg/kg

CC(=O)N[C@@H](C)C(=O)NCc1ccc(OCc2cccc(F)c2)cc1
ED50 [1]: 100 mg/kg
Activity [2]: inactive
TD50 [24]: > 30 mg/kg
Activity [4]: inactive
ED50 [8]: > 300 mg/kg
ED50 [25]: > 30 mg/kg

COC[C@@H](NC(C)=O)C(=O)NCc1ccc(OCc2ccc(F)cc2)cc1
ED50 [1]: 10 mg/kg
TD50 at 0.5 h [17]: 30 mg/kg

CC(=O)N[C@@H](C(=O)NCc1ccc(OCc2cccc(F)c2)cc1)C(C)C
ED50 [6]: > 30 mg/kg
TD50 [26]: > 30 mg/kg
Activity [2]: inactive
TD50 at 4 h [7]: > 300 mg/kg
Activity [4]: inactive
ED50 [8]: > 300 mg/kg

COC[C@@H](NC(C)=O)C(=O)NCc1ccc(CCc2cccc(F)c2)cc1
ED50 [1]: 10 mg/kg
ED50 [5]: < 30 mg/kg
TD50 at 0.5 h [17]: 30 mg/kg
TD50 [11]: > 30 mg/kg
